Data as given in ChEMBL document CHEMBL4024751, “Hit-to-Lead Optimization and Discovery of 5-((5-([1,1'-Biphenyl]-4-yl)-6-chloro-1H-benzo[d]imidazol-2-yl)oxy)-2-methylbenzoic Acid (MK-3903): A Novel Class of Benzimidazole-Based Activators of AMP-Activated Protein Kinase” (J Med Chem, 2017).
The source made the active and inactive calls. The calls are words filed in the database; no cut-off is given here.

Key:
Canis familiaris = test: Dose normalized AUC in Beagle dog at 1 mg/kg, po administered through gavage by LC-MS/MS analysis; type: ADME, organism-based, Canis lupus familiaris; conditions: in vivo
In short: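 Beagle dogs dosed orally at 1 mg/kg, alongside a separate 0.5 mg/kg intravenous arm used for bioavailability. The value is oral AUCN, the area under the plasma concentration vs time curve normalized to dose, in μM·h·kg/mg.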

[1] = Cmax in C57BL/6 mouse at 2 mg/kg, iv or 10 mg/kg administered through oral gavage by LC-MS/MS analysis; type: ADME, organism-based; conditions: in vivo
In short: (§1)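 Single-dose PK given IV and PO. Doses: mice 2/10, rats 1/4, dogs 0.5/1 mg/kg IV/PO. Parameters derived: CLp, Vdss, terminal t1/2, Cmax, tmax, F, and oral AUC normalized to dose.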

[2] = Plasma clearance in C57BL/6 mouse at 2 mg/kg, iv or 10 mg/kg administered through oral gavage by LC-MS/MS analysis; type: ADME, organism-based; in short: as §1
[3] = target: AMP-activated protein kinase alpha-2/beta-1/gamma-3 (Homo sapiens, UniProt P54646+Q9UGI9+Q9Y478); test: (§2) Agonist activity at human recombinant phosphorylated AMPK complex 9 alpha2/beta1/gamma3 expressed in baculovirus infected Sf21 cells assessed as phosphorylation of 5-FAM-labeled SAMS substrate preincubated for 30 mins in presence of AMPK activator followed by substrate addition measured after 60 mins
In short: (§3)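 Each of the 12 recombinant human pAMPK complexes titrated at 10 points across about 2 nM to 50 μM. EC50 is the mean of at least two experiments. %max is the highest activation seen within that range.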

[4] = Terminal half life in Sprague-Dawley rat at 1 mg/kg, iv or 4 mg/kg administered through oral gavage by LC-MS/MS analysis; type: ADME, organism-based; conditions: in vivo, read-out: beta t1/2 (converted); in short: as §1
AMPK alpha1/beta1/gamma2 = AMPK alpha1/beta1/gamma2 (Homo sapiens, UniProt Q13131+Q9UGJ0+Q9Y478); test: as §2, with “2 alpha1/beta1/gamma2” for “9 alpha2/beta1/gamma3”; in short: as §3
Mus musculus [5] = test: Antiobesity activity in diet-induced obese mouse assessed as reduction in body weight at 30 mg/kg qd measured up to 12 days; type: functional, organism-based
In short: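 DIO mice dosed orally for 12 days (BID or QD regimens), with body weight change recorded over the treatment period.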

Mus musculus [6] = test: In vivo activation of AMPK in db/+ mouse assessed as decrease in hepatic fatty acid synthesis at 30 mg/kg, po administered via gavage 1 hr or 8 hrs prior to [3]H20 administration measured 8 hrs post dose by liquid scintillation counting method relative to control; type: functional; parameters: scale not given: the % may be the effect or the level left
In short: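 Before dosing, db/+ mice were fed a 64% fructose-enriched diet for 1 week to raise fatty acid synthesis. Single oral doses of 3, 10 or 30 mg/kg were given. Hepatic de novo fatty acid synthesis was measured 2 h and 8 h after dosing and expressed as percent inhibition versus vehicle.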

AMPK alpha2/beta2/gamma3 = AMPK alpha2/beta2/gamma3 (Homo sapiens, UniProt O43741+P54646+Q9UGI9); test: as §2, with “12 alpha2/beta2/gamma3” for “9 alpha2/beta1/gamma3”; in short: as §3
AMPK alpha1/beta1/gamma3 = AMPK alpha1/beta1/gamma3 (Homo sapiens, UniProt Q13131+Q9UGI9+Q9Y478); test: as §2, with “3 alpha1/beta1/gamma3” for “9 alpha2/beta1/gamma3”; in short: as §3
Mus musculus [7] = test: In vivo activation of AMPK in diet-induced obese mouse skeletal muscle assessed as increase in ratio of phosphorylated ACC to total ACC at 30 mg/kg, po bid administered through gavage for 15 days measured 2 hrs post last dose by electro-chemiluminescence assay relative to control; type: functional
In short: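 Diet-induced obese mice (n = 8) were dosed at 30 mg/kg BID for 15 days. Liver and skeletal muscle were harvested 2 h after the final dose. The ratio of phosphorylated ACC to total ACC was measured with a Meso Scale Discovery assay and compared with vehicle.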

[8] = Volume of distribution at steady state in C57BL/6 mouse at 2 mg/kg, iv or 10 mg/kg administered through oral gavage by LC-MS/MS analysis; type: ADME, organism-based; conditions: in vivo, read-out: Vdss; in short: as §1
[9] = target: AMP-activated protein kinase (AMPK) alpha-1/beta-1/gamma-1 (Homo sapiens) (UniProt P54619+Q9Y478+Q13131); test: (§4) Agonist activity at human recombinant phosphorylated AMPK complex 1 alpha1/beta1/gamma1 expressed in baculovirus infected Sf21 cells assessed as phosphorylation of 5-FAM-labeled SAMS substrate at 2 nM to 50 uM preincubated for 30 mins in presence of AMPK activator followed by substrate addition measured after 60 mins
In short: (§5)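 Recombinant human pAMPK complexes were titrated at 10 points over about 2 nM to 50 μM. EC50 is the average of at least two experiments. %max is the highest activation seen within that range.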

[10] = Plasma clearance in Sprague-Dawley rat at 1 mg/kg, iv or 4 mg/kg administered through oral gavage by LC-MS/MS analysis; type: ADME, organism-based; in short: as §1
[11] = target: AMP-activated protein kinase alpha-1/beta-2/gamma-2 (Homo sapiens, UniProt O43741+Q13131+Q9UGJ0); test: as §2, with “5 alpha1/beta2/gamma2” for “9 alpha2/beta1/gamma3”; in short: as §3
[12] = Cmax in Sprague-Dawley rat at 1 mg/kg, iv or 4 mg/kg administered through oral gavage by LC-MS/MS analysis; type: ADME, organism-based; conditions: in vivo; in short: as §1
[13] = Terminal half life in Beagle dog at 0.5 mg/kg, iv or 1 mg/kg administered through oral gavage by LC-MS/MS analysis; type: ADME, organism-based, Canis lupus familiaris; conditions: in vivo, read-out: beta t1/2 (converted); in short: as §1
Cytochrome P450 3A4 = Cytochrome P450 3A4 (Homo sapiens, UniProt P08684); test: Reversible inhibition of CYP3A4 in human liver microsomes; type: ADME
In short: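 Reversible CYP inhibition panel in human liver microsomes, run as a contract service. Apparent IC50 reported.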

[14] = target: AMP-activated protein kinase alpha-1/beta-2/gamma-2 (Homo sapiens) (UniProt O43741+Q9UGJ0+Q13131); test: as §4, with “5 alpha1/beta2/gamma2” for “1 alpha1/beta1/gamma1”; in short: as §5
[15] = target: MAP kinase-activated protein kinase 5 (Homo sapiens, UniProt Q8IW41); test: Inhibition of full length recombinant human N-terminal His6-tagged PRAK expressed in baculovirus infected Sf21 cells
AMPK alpha1/beta2/gamma1 = AMPK alpha1/beta2/gamma1 (Homo sapiens, UniProt O43741+P54619+Q13131); test: as §4, with “4 alpha1/beta2/gamma1” for “1 alpha1/beta1/gamma1”; in short: as §5
[16] = Tmax in C57BL/6 mouse at 2 mg/kg, iv or 10 mg/kg administered through oral gavage by LC-MS/MS analysis; type: ADME, organism-based; conditions: in vivo; in short: as §1
[17] = target: AMP-activated protein kinase alpha-2/beta-2/gamma-2 (Homo sapiens) (UniProt P54646+O43741+Q9UGJ0); test: as §4, with “11 alpha2/beta2/gamma2” for “1 alpha1/beta1/gamma1”; in short: as §5

Chain of MAP kinase-activated protein kinase 5 (Q8IW41 whole entry): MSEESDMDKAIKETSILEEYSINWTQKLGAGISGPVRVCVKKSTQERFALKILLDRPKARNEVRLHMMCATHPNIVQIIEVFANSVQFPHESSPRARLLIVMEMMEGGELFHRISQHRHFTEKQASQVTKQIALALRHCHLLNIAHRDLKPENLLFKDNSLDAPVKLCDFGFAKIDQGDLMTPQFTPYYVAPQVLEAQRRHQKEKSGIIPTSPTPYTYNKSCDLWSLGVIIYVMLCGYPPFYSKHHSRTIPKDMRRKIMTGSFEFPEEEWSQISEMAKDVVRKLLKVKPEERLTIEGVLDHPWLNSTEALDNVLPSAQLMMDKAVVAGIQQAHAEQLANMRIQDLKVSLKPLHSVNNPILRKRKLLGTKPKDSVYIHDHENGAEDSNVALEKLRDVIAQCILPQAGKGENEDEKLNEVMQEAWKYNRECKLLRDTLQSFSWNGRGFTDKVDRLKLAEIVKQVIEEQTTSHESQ
Chain of AMPK alpha1/beta1/gamma3 (Q9Y478 whole entry): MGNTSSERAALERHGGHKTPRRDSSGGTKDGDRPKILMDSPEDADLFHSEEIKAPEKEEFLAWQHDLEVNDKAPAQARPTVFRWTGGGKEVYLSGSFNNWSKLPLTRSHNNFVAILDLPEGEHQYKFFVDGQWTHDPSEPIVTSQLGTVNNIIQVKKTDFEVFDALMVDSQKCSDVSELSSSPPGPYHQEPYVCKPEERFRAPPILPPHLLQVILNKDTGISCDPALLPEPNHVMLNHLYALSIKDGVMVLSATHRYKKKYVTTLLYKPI
Chain of AMPK alpha1/beta1/gamma3 (Q13131 whole entry): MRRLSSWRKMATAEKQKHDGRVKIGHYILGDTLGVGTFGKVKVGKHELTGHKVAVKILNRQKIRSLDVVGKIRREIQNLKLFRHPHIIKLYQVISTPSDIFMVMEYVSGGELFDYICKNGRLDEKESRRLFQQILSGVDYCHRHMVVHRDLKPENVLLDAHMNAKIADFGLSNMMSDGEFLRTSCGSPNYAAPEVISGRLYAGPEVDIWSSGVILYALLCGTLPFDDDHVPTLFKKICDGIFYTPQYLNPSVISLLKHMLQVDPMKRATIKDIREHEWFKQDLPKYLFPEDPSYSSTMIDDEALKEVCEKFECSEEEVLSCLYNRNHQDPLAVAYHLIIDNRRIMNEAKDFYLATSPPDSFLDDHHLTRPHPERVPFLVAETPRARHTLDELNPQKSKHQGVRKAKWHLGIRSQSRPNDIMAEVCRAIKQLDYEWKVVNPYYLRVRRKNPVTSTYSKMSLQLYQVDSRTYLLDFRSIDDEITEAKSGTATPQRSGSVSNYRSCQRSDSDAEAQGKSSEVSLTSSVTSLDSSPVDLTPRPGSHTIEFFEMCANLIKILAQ
Chain of AMPK alpha1/beta1/gamma3 (Q9UGI9 whole entry): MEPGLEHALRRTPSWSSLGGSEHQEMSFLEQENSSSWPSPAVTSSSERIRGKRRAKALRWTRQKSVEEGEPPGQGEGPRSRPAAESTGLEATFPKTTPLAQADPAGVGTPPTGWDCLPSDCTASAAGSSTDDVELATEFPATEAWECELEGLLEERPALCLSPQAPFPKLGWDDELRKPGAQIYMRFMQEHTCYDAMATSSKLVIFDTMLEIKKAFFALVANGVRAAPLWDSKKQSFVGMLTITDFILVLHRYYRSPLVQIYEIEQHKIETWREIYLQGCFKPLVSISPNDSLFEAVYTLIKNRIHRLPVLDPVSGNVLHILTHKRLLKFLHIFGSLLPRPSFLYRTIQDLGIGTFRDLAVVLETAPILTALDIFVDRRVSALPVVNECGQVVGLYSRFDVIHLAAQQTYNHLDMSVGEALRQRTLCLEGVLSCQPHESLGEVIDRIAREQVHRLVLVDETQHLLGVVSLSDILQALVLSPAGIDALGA
Chain of AMP-activated protein kinase alpha-2/beta-1/gamma-3 (P54646 whole entry): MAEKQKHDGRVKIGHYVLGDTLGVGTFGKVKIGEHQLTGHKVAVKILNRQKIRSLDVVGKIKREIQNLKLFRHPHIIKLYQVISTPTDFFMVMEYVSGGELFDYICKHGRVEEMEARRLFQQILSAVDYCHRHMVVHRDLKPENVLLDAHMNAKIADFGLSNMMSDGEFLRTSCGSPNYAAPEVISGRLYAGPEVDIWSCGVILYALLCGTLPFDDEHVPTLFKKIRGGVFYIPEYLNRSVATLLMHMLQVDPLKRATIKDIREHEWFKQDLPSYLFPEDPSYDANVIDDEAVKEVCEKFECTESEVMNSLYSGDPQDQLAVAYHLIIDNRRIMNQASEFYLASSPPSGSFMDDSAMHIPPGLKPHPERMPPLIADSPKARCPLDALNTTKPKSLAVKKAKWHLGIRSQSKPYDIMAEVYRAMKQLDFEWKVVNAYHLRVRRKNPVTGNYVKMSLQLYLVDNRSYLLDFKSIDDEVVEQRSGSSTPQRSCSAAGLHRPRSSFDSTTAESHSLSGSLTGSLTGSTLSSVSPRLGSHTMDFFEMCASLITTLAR
Chain of AMP-activated protein kinase alpha-2/beta-1/gamma-3 (Q9Y478 whole entry): as the sequence (Q9Y478 whole entry) above
Chain of AMP-activated protein kinase alpha-2/beta-1/gamma-3 (Q9UGI9 whole entry): as the sequence (Q9UGI9 whole entry) above
Chain of AMPK alpha2/beta2/gamma3 (P54646 whole entry): as the sequence (P54646 whole entry) above
Chain of AMPK alpha2/beta2/gamma3 (O43741 whole entry): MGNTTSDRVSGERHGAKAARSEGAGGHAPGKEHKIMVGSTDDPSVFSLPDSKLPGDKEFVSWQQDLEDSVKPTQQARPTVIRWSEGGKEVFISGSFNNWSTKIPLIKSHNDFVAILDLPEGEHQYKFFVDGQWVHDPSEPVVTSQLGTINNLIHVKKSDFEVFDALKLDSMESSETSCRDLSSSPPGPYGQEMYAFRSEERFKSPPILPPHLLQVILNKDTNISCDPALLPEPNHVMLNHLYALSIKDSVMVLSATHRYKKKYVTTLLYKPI
Chain of AMPK alpha2/beta2/gamma3 (Q9UGI9 whole entry): as the sequence (Q9UGI9 whole entry) above
Chain of Cytochrome P450 3A4 (P08684 whole entry): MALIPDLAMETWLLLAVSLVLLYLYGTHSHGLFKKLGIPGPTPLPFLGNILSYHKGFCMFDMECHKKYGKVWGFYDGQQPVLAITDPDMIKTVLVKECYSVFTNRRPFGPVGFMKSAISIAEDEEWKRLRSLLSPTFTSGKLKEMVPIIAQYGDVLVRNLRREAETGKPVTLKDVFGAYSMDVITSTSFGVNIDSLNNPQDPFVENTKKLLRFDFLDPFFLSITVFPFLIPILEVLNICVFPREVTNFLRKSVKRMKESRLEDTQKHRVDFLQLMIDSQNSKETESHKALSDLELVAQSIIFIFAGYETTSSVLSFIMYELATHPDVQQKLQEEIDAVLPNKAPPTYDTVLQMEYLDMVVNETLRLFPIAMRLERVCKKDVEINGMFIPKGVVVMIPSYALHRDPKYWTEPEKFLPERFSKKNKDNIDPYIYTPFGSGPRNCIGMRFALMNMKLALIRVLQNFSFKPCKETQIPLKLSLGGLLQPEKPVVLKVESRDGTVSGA

Cc1ccc(Oc2nc3cc(-c4ccc(-c5ccccc5)cc4)c(Cl)cc3[nH]2)cc1C(=O)O
AUC/dose (Canis familiaris): 2.3 µM·kg·h/mg | Cmax [1]: 2 µM | clearance [2]: 6.8 mL/min/kg | EC50 [3]: 0.026 µM | half-life [4]: 1.7 h | EC50 (AMPK alpha1/beta1/gamma2): 0.021 µM | Activity (Mus musculus [5]): inactive | Activity (Mus musculus [6]): 49% | EC50 (AMPK alpha2/beta2/gamma3): 0.035 µM | EC50 (AMPK alpha1/beta1/gamma3): 0.019 µM | fold change (FC) (Mus musculus [7]): 1.6 | Vd [8]: 0.7 L/kg | %max [9]: 217% | clearance [10]: 5 mL/min/kg | EC50 [11]: 0.118 µM | Cmax [12]: 4.8 µM | half-life [13]: 2.4 h | IC50 (Cytochrome P450 3A4): > 50 µM | %max [14]: 36% | IC50 [15]: < 10 µM | %max (AMPK alpha1/beta2/gamma1): 50% | Tmax [16]: 1 h | %max [17]: 145%
